Measurements from ChEMBL document CHEMBL2331189, “Synthesis of tacrine-lophine hybrids via one-pot four component reaction and biological evaluation as acetyl- and butyrylcholinesterase inhibitors” (Eur J Med Chem, 2013).
pIC50: −log10 of the molar value.

Key:
[1] = Ratio of IC50 for BuChE in human plasma to IC50 for AChE in Wistar rat brain cortex; assay type: cell-free
Cholinesterase = Cholinesterase (Homo sapiens, UniProt P06276); assay: Inhibition of BuChE in human plasma using butyrylthiocholine iodide as substrate by Ellman's colorimetric method; conditions: for pIC50: read-out: IC50
Cholinesterase, sequence (P06276 whole entry): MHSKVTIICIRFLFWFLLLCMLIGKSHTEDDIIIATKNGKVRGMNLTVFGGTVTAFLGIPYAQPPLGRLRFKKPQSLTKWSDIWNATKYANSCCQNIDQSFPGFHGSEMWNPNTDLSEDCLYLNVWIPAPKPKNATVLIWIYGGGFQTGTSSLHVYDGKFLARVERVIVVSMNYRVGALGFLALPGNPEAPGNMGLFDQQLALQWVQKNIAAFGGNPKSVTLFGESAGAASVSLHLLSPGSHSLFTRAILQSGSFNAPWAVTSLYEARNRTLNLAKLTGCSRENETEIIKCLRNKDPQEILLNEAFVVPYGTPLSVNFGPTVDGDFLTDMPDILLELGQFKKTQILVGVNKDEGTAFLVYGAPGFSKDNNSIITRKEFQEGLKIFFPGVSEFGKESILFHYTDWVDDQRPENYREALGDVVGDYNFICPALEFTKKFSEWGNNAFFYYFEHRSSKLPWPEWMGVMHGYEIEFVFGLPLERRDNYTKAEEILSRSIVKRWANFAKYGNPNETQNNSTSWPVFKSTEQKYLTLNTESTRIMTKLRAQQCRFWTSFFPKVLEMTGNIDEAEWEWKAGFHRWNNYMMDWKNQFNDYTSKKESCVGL
How it was run: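 The BuChE source is plasma from 5 healthy human volunteers (24–60 years, both sexes), centrifuged at 1000× g for 15 min at room temperature and stored at −20 °C. In 20 mM phosphate buffer pH 7.4, plasma was incubated 150 s with 0.8 mM butyrylthiocholine iodide and DTNB. Absorbance of the yellow anion was read at 415 nm. Protein was determined by Peterson-modified Lowry against BSA.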

Acetylcholinesterase = target: T1, Acetylcholinesterase (Rattus norvegicus, UniProt P37136); assay: Inhibition of AChE in Wistar rat brain cortex using acetylthiocholine iodide as substrate by Ellman's colorimetric method; conditions: for pIC50: read-out: IC50
T1 sequence (P37136 whole entry): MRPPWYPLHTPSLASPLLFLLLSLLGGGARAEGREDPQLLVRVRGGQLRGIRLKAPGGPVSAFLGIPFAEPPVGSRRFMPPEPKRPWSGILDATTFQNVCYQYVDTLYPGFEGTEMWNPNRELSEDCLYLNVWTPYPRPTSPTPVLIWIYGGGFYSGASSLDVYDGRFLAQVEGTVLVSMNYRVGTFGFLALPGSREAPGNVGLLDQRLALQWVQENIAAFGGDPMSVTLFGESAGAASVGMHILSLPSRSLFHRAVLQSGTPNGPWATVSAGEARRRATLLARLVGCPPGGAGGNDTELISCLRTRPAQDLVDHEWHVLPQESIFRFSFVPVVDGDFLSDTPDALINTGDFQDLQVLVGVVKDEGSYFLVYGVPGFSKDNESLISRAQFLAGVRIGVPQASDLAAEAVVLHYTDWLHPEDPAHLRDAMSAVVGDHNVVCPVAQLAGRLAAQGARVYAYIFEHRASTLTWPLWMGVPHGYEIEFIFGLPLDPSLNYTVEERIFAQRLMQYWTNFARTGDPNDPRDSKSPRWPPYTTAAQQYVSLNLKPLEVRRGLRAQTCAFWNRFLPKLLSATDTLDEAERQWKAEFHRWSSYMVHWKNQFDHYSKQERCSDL
How it was run: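 Enzyme source is the cortex of adult male Wistar rats (2–3 months), dissected on ice and homogenized in cold 10 mM Tris-HCl pH 7.2 with 160 mM sucrose. The 10,000× g supernatant (10 min, 4 °C) was stored at −20 °C. The sample in 20 mM phosphate pH 7.4 was incubated 150 s with 0.8 mM acetylthiocholine iodide plus DTNB.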

| SMILES | Ratio IC50 [1] | pIC50 (Cholinesterase) | pIC50 (Acetylcholinesterase) | IC50 (Acetylcholinesterase) | IC50 (Cholinesterase) |
| --- | --- | --- | --- | --- | --- |
| Fc1ccc(-c2nc(-c3ccccc3)c(-c3ccccc3)n2CCCCCCCNc2c3c(nc4ccccc24)CCCC3)cc1 | 1.7 | 7.17 | 7.41 | – | – |
| N#Cc1ccc(-c2nc(-c3ccccc3)c(-c3ccccc3)n2CCCCCCCNc2c3c(nc4ccccc24)CCCC3)cc1 | – | 8.15 | – | Not Active | – |
| Fc1ccc(-c2nc(-c3ccccc3)c(-c3ccccc3)n2CCCCCCCCNc2c3c(nc4ccccc24)CCCC3)cc1 | 2.2 | 7.24 | 7.59 | – | – |
| COc1ccc(-c2nc(-c3ccccc3)c(-c3ccccc3)n2CCCCCCNc2c3c(nc4ccccc24)CCCC3)cc1 | – | 7.44 | – | Not Active | – |
| O=[N+]([O-])c1ccc(-c2nc(-c3ccccc3)c(-c3ccccc3)n2CCCCCCNc2c3c(nc4ccccc24)CCCC3)cc1 | – | 7.91 | – | Not Active | – |
| Fc1ccc(-c2nc(-c3ccccc3)c(-c3ccccc3)n2CCCCCCNc2c3c(nc4ccccc24)CCCC3)cc1 | – | 7.26 | – | Not Active | – |
| Clc1cccc(-c2nc(-c3ccccc3)c(-c3ccccc3)n2CCCCCCCNc2c3c(nc4ccccc24)CCCC3)c1 | – | – | – | Not Active | Not Active |
| Clc1ccc(-c2nc(-c3ccccc3)c(-c3ccccc3)n2CCCCCCCCCCNc2c3c(nc4ccccc24)CCCC3)cc1 | – | – | – | Not Active | Not Active |
| c1ccc(-c2nc(-c3ccccc3)n(CCCCCCCn3c(-c4ccccc4)nc(-c4ccccc4)c3-c3ccccc3)c2-c2ccccc2)cc1 | – | – | – | Not Active | Not Active |
| Clc1ccc(-c2nc(-c3ccccc3)c(-c3ccccc3)n2CCCCCCCNc2c3c(nc4ccccc24)CCCC3)cc1 | 0.6 | 7.43 | 7.22 | – | – |
| N#Cc1ccc(-c2nc(-c3ccccc3)c(-c3ccccc3)n2CCCCCCCCNc2c3c(nc4ccccc24)CCCC3)cc1 | – | 7.52 | – | Not Active | – |
| O=[N+]([O-])c1ccc(-c2nc(-c3ccccc3)c(-c3ccccc3)n2CCCCCCCCNc2c3c(nc4ccccc24)CCCC3)cc1 | – | 6.92 | – | Not Active | – |
| Clc1cccc(-c2nc(-c3ccccc3)c(-c3ccccc3)n2CCCCCCCCNc2c3c(nc4ccccc24)CCCC3)c1 | – | – | – | Not Active | Not Active |
| Clc1ccc(-c2nc(-c3ccccc3)c(-c3ccccc3)n2CCCCCCCCNc2c3c(nc4ccccc24)CCCC3)cc1 | 18.5 | 6.96 | 8.23 | – | – |
| c1ccc(-c2nc(-c3ccccc3)n(CCCCCCCCCn3c(-c4ccccc4)nc(-c4ccccc4)c3-c3ccccc3)c2-c2ccccc2)cc1 | – | – | – | Not Active | Not Active |
| c1ccc(-c2nc(-c3ccccc3)n(CCCCCCn3c(-c4ccccc4)nc(-c4ccccc4)c3-c3ccccc3)c2-c2ccccc2)cc1 | – | – | – | Not Active | Not Active |
| Clc1ccc(-c2nc(-c3ccccc3)c(-c3ccccc3)n2CCCCCCCCCNc2c3c(nc4ccccc24)CCCC3)cc1 | – | – | – | Not Active | Not Active |
| Clc1cccc(-c2nc(-c3ccccc3)c(-c3ccccc3)n2CCCCCCNc2c3c(nc4ccccc24)CCCC3)c1 | – | 7.46 | – | Not Active | – |
| N#Cc1ccc(-c2nc(-c3ccccc3)c(-c3ccccc3)n2CCCCCCNc2c3c(nc4ccccc24)CCCC3)cc1 | – | 7.53 | – | Not Active | – |
| c1ccc(-c2nc(-c3ccccc3)n(CCCCCCCNc3c4c(nc5ccccc35)CCCC4)c2-c2ccccc2)cc1 | 1.1 | 7.03 | 7.09 | – | – |
| COc1ccc(-c2nc(-c3ccccc3)c(-c3ccccc3)n2CCCCCCCNc2c3c(nc4ccccc24)CCCC3)cc1 | 0.9 | 7.21 | 7.16 | – | – |
| c1ccc(-c2nc(-c3ccccc3)n(CCCCCCCCCCn3c(-c4ccccc4)nc(-c4ccccc4)c3-c3ccccc3)c2-c2ccccc2)cc1 | – | – | – | Not Active | Not Active |
| COc1ccc(-c2nc(-c3ccccc3)c(-c3ccccc3)n2CCCCCCCCNc2c3c(nc4ccccc24)CCCC3)cc1 | 0.6 | 7.08 | 6.90 | – | – |
| c1ccc(-c2nc(-c3ccccc3)n(CCCCCCNc3c4c(nc5ccccc35)CCCC4)c2-c2ccccc2)cc1 | – | 7.24 | – | Not Active | – |
| Clc1ccc(-c2nc(-c3ccccc3)c(-c3ccccc3)n2CCCCCCNc2c3c(nc4ccccc24)CCCC3)cc1 | – | 7.53 | – | Not Active | – |
| c1ccc(-c2nc(-c3ccccc3)n(CCCCCCCCn3c(-c4ccccc4)nc(-c4ccccc4)c3-c3ccccc3)c2-c2ccccc2)cc1 | – | – | 7.37 | – | Not Active |
| O=[N+]([O-])c1ccc(-c2nc(-c3ccccc3)c(-c3ccccc3)n2CCCCCCCNc2c3c(nc4ccccc24)CCCC3)cc1 | 1 | 7.11 | 7.14 | – | – |
| c1ccc(-c2nc(-c3ccccc3)n(CCCCCCCCNc3c4c(nc5ccccc35)CCCC4)c2-c2ccccc2)cc1 | – | – | – | Not Active | Not Active |
| c1ccc2c(NCCCCCCCNc3c4c(nc5ccccc35)CCCC4)c3c(nc2c1)CCCC3 | – | 8.04 | – | – | – |
